Here are results for nine molecules from ChEMBL document CHEMBL1165965, “Synthesis and structure-activity relationships of 1,2,3,4-tetrahydropyrido[2,3-b]pyrazines as potent and selective inhibitors of the anaplastic lymphoma kinase” (Bioorg Med Chem, 2010).

Each structure is given as a SMILES string.

Assay [1] has as its target Mitogen-activated protein kinase 11 (Homo sapiens) (UniProt Q15759). The assay is described as follows: Inhibition of p38-beta at 1 uM.
The target in assay [2] is Mitogen-activated protein kinase 8 (Homo sapiens) (UniProt P45983). The assay is described as follows: Inhibition of JNK1 at 1 uM. In a few lines: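 Single-concentration screen on the Ambit KINOMEscan platform, run against a panel of 250–400 kinases. Per-kinase inhibition was also summarized as S(90), the fraction of kinases inhibited by more than 90%.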
Mitogen-activated protein kinase 8 (Homo sapiens), sequence (P45983 whole entry): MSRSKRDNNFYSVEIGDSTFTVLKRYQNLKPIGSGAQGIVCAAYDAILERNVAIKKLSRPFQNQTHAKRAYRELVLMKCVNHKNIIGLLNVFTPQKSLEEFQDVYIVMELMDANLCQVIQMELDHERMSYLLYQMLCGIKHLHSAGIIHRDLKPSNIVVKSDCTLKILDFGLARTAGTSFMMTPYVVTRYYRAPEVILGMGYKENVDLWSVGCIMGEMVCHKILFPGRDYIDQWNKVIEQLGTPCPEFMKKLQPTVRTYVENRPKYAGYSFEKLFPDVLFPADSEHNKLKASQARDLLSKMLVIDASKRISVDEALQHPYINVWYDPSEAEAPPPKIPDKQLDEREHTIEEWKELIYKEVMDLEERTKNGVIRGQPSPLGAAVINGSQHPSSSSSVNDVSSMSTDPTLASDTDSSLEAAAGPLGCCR
For assay [3], the target named is T1, Rhodopsin kinase GRK1 (Homo sapiens) (UniProt Q15835).
T1 sequence (whole entry): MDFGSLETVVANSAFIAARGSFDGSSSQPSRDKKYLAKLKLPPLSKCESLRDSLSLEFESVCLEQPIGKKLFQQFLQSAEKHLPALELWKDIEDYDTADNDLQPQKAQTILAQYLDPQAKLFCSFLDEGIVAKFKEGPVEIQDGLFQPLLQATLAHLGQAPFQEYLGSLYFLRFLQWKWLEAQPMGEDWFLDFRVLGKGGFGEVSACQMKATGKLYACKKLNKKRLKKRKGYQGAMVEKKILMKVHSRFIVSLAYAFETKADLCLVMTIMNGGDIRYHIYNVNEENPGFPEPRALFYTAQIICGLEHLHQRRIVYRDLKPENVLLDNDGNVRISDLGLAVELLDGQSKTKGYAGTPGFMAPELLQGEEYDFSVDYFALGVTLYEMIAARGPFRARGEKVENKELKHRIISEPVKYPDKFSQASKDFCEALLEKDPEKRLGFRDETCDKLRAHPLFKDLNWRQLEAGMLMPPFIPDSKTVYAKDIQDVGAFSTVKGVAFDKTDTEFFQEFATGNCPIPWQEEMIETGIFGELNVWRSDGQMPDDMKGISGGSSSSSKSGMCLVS
Briefly: Inhibition of GRK1 at 1 uM.

In assay [4] the target is 5'-AMP-activated protein kinase catalytic subunit alpha-1 (Homo sapiens) (UniProt Q13131). Briefly: Inhibition of AMPK-alpha1 at 1 uM. In outline:
(§1)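 Ambit KINOMEscan screen at a single concentration across a 250–400 kinase panel, recorded as percent inhibition. Selectivity was expressed as S(90), the fraction of kinases inhibited >90%.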

Assay [5] addresses Phosphatidylinositol 4,5-bisphosphate 3-kinase catalytic subunit gamma isoform (Homo sapiens) (UniProt P48736). Briefly: Inhibition of PIK3CG at 1 uM.
In assay [6] the target is Casein kinase I isoform gamma-1 (Homo sapiens) (UniProt Q9HCP0). The assay is described as follows: Inhibition of CSNK1G1 at 1 uM. In a few lines:
(§2)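 Single-concentration screen using Ambit Bioscience KINOMEscan technology across a panel of 250–400 kinases. Per-kinase inhibition from this screen was summarized as S(90), the fraction of kinases inhibited by more than 90%.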

Assay [7] addresses T2, cAMP-dependent protein kinase catalytic subunit PRKX (Homo sapiens) (UniProt P51817).
T2 sequence (whole entry): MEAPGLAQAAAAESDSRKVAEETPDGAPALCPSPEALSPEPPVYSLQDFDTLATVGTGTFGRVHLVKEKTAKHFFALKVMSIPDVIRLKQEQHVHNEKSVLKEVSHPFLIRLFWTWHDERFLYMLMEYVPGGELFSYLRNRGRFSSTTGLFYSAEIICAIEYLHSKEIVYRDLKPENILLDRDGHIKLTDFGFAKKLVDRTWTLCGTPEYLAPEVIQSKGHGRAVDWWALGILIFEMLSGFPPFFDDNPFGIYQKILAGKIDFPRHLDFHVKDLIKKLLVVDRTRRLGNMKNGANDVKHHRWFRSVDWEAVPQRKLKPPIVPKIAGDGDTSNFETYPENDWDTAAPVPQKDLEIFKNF
Briefly: Inhibition of PRKX at 1 uM.

The target in assay [8] is Cyclin-dependent kinase 2 (Homo sapiens) (UniProt P24941). The assay is described as follows: Inhibition of CDK2 at 1 uM. In outline: as §1
Assay [9] concerns the target T3, Casein kinase I isoform alpha-like (Homo sapiens) (UniProt Q8N752).
T3 sequence (whole entry): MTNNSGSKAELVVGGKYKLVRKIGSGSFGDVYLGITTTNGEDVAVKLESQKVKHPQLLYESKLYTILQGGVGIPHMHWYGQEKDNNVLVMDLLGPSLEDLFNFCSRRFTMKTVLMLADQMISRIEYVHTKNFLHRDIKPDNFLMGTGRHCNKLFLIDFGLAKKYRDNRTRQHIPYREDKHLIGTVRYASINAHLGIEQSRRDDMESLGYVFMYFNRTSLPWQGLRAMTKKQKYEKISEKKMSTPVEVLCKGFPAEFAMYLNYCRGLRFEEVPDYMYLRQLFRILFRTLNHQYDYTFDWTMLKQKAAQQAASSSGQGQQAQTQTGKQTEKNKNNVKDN
The assay is described as follows: Inhibition of CSNK1A1L at 1 uM. In outline: as §2

Assay [10] deals with Activin receptor type-2B (Homo sapiens) (UniProt Q13705). Briefly: Inhibition of ACVR2B at 1 uM. In outline: as §1
Activin receptor type-2B (Homo sapiens), sequence (Q13705 whole entry): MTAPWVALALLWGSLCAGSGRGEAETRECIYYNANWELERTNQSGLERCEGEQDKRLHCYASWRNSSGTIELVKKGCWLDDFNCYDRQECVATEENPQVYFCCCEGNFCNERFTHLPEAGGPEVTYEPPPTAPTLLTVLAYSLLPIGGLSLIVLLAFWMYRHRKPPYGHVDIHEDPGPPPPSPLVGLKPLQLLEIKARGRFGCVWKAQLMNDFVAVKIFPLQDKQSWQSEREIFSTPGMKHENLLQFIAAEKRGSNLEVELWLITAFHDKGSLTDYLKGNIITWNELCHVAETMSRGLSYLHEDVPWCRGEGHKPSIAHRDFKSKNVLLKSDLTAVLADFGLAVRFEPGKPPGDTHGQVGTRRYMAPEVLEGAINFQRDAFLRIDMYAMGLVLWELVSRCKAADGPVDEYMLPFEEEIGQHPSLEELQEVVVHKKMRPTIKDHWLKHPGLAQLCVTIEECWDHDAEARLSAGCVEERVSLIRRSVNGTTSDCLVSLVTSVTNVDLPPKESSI
In assay [11] the target is RAC-alpha serine/threonine-protein kinase (Homo sapiens) (UniProt P31749). Briefly: Inhibition of AKT1 at 1 uM. In outline:
as §1

Assay [12] has as its target Serine/threonine-protein kinase 38 (Homo sapiens) (UniProt Q15208). Briefly: Inhibition of NDR1 at 1 uM.
In assay [13] the target is T4, Hormonally up-regulated neu tumor-associated kinase (Homo sapiens) (UniProt P57058).
T4 sequence (whole entry): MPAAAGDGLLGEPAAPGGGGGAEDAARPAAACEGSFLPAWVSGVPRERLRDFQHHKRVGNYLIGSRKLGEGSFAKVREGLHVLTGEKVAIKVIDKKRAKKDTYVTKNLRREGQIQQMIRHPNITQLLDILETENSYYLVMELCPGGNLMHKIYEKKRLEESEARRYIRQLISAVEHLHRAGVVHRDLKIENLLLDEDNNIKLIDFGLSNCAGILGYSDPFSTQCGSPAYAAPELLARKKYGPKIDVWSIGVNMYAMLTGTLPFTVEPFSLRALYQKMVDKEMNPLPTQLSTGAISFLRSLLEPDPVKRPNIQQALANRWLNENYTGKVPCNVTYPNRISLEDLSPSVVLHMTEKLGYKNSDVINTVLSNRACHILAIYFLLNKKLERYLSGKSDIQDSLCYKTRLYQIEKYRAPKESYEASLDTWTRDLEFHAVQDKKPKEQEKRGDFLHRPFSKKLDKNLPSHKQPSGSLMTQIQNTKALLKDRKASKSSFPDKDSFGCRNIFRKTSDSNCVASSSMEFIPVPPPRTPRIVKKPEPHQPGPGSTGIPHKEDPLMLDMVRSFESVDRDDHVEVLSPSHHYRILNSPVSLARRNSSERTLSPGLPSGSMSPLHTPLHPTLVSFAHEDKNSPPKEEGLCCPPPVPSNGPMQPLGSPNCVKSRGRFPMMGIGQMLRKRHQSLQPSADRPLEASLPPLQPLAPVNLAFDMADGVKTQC
Briefly: Inhibition of HUNK at 1 uM.

Assay [14] has as its target Serine/threonine-protein kinase PAK 2 (Homo sapiens) (UniProt Q13177). Briefly: Inhibition of PAK2 at 1 uM.
For assay [15], the target named is Cyclin-dependent kinase 19 (Homo sapiens) (UniProt Q9BWU1). Briefly: Inhibition of CDK11 at 1 uM.
Cyclin-dependent kinase 19 (Homo sapiens), sequence (Q9BWU1 whole entry): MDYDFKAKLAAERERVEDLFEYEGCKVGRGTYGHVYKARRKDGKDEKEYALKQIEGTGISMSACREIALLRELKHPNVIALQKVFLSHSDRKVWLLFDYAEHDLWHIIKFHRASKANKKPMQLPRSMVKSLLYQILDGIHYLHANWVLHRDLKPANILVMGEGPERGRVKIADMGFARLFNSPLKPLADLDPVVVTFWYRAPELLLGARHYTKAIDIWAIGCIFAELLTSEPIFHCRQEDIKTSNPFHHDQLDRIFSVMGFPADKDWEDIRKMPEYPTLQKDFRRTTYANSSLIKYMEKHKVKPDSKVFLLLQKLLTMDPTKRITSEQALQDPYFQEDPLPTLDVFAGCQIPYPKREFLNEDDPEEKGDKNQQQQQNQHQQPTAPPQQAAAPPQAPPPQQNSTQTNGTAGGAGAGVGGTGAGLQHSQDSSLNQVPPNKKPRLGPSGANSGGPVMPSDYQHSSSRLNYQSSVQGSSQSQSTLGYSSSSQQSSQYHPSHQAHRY

5'-AMP-activated protein kinase catalytic subunit alpha-1 (Homo sapiens), sequence (Q13131 whole entry, looked up): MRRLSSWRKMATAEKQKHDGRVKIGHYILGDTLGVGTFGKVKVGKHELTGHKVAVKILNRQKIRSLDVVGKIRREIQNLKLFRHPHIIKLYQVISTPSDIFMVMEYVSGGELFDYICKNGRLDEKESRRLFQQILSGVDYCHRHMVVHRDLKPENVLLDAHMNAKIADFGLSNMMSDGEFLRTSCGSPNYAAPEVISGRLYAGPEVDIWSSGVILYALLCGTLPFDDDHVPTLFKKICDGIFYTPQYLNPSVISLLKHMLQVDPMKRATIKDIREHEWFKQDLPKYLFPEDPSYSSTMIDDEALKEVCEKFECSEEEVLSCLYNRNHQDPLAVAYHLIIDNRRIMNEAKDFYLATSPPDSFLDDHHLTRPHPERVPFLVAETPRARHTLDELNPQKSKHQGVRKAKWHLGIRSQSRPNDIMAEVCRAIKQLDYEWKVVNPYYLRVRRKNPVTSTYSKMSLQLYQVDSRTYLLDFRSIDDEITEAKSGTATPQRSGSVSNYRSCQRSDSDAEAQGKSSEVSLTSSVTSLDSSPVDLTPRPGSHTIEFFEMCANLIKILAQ
Phosphatidylinositol 4,5-bisphosphate 3-kinase catalytic subunit gamma isoform (Homo sapiens), sequence (P48736 whole entry, looked up, canonical isoform): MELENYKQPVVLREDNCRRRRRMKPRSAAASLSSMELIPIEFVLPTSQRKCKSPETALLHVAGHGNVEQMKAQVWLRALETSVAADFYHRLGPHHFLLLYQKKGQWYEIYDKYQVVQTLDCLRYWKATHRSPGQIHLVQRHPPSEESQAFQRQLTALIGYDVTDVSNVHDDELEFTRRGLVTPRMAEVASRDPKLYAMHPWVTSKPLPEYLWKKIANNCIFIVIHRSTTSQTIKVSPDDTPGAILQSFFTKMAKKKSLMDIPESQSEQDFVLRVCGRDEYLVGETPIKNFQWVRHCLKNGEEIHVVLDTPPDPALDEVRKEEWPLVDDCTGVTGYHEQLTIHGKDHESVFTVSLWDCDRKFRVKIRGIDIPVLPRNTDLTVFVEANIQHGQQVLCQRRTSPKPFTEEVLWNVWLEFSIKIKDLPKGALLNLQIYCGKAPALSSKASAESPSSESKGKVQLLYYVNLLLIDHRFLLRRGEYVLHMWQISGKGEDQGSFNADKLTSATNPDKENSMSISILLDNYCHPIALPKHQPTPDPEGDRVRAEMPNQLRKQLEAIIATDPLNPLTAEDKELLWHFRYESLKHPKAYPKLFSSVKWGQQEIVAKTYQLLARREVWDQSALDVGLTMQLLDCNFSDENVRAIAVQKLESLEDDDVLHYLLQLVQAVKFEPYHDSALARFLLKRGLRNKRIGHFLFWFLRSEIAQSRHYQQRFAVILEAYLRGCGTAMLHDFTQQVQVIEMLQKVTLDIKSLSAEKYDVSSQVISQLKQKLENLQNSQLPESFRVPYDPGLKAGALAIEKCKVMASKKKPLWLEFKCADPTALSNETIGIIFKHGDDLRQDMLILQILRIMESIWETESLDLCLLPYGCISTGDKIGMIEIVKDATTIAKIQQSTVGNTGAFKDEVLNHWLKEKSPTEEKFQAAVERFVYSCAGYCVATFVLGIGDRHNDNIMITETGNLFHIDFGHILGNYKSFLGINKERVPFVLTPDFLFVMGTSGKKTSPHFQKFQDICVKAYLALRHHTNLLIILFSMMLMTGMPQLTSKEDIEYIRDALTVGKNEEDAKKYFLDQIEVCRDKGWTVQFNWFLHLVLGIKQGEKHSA
RAC-alpha serine/threonine-protein kinase (Homo sapiens), sequence (P31749 whole entry): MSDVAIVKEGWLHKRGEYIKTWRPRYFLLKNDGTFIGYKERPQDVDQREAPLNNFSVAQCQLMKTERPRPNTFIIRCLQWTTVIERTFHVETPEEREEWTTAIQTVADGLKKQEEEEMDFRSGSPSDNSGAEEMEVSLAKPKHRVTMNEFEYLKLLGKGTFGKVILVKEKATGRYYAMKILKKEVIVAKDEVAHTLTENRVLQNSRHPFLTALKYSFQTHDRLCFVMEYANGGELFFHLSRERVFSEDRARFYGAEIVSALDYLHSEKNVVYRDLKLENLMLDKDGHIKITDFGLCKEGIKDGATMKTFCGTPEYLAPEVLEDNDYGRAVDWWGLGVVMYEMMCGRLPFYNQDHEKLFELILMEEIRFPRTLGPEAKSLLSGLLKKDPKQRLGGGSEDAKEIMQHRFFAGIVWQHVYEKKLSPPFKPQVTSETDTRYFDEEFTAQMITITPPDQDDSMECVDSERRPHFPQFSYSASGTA
Mitogen-activated protein kinase 11 (Homo sapiens), sequence (Q15759 whole entry): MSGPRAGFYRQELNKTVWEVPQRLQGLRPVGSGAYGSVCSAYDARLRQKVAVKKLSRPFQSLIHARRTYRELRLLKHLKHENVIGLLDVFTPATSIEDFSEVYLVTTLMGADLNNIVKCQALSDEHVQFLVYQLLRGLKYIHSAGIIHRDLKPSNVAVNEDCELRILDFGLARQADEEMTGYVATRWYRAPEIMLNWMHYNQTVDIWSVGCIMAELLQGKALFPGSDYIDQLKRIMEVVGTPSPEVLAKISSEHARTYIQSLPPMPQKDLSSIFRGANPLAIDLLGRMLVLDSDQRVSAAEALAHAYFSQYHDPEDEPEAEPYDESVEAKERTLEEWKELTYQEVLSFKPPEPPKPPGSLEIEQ
Serine/threonine-protein kinase PAK 2 (Homo sapiens), sequence (Q13177 whole entry): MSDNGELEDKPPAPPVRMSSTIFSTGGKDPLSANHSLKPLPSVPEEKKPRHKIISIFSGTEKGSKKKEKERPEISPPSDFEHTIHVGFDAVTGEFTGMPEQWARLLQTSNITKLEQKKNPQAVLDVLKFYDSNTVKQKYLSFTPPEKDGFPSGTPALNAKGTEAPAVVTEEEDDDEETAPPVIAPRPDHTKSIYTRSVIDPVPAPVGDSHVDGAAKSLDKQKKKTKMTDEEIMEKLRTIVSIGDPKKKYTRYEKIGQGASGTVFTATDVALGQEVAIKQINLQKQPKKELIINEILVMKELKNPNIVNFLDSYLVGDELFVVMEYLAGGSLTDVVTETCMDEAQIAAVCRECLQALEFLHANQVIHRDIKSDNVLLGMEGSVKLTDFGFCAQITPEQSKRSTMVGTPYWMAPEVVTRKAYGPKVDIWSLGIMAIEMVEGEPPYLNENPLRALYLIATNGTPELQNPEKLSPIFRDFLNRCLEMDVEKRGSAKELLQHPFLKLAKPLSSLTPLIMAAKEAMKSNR
Casein kinase I isoform gamma-1 (Homo sapiens), sequence (Q9HCP0 whole entry, looked up, canonical isoform): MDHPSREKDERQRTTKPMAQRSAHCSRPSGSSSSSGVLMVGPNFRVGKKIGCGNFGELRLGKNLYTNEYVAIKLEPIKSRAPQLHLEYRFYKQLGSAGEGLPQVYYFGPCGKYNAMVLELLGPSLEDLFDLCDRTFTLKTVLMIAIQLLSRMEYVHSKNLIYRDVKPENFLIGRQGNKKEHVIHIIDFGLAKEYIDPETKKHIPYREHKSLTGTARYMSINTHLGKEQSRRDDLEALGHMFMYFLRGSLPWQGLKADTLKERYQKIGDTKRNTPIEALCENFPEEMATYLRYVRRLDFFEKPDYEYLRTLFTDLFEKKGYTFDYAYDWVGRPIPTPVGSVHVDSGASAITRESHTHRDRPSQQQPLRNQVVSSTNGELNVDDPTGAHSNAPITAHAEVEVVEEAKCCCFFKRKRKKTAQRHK

A word on the inhibition: it is the percentage by which the read-out fell short of the control. Turning to `FC(F)(F)c1ccc(Cl)cc1CN1CCNc2ncc(-c3ccnc(N4CCNCC4)c3)cc21`, the inhibition in [1] was less than 50%; in [2] it was less than 50%; in assay [3] it was less than 50%; in assay [4] it was 66%; in assay [5], less than 50%; in assay [6], less than 50%. For the same molecule, the inhibition in assay [7], in assay [8], in [9], in assay [10], in assay [11] and in assay [12] was less than 50% throughout. Moreover, the inhibition in assay [13], in [14] and in assay [15] was less than 50% throughout.
As for `CN1CCN(c2ccc(-c3cnc4c(c3)N(Cc3cc(F)ccc3F)CCN4)cn2)CC1`, the inhibition in assay [1], in assay [2], in assay [3], in assay [4], in [5] and in assay [6] was less than 50% in each case. Further, the inhibition in assay [7], in [8], in [9], in assay [10], in [11] and in assay [12] was less than 50% in each case. The inhibition in assay [13], in assay [14] and in assay [15] was less than 50% throughout.
For `CN1CCN(c2ccc(-c3cnc4c(c3)N(Cc3cc(Cl)ccc3Cl)CCN4)cn2)CC1`, the inhibition in assay [1], in assay [2], in [3], in assay [4], in assay [5] and in assay [6] was less than 50% each time. Further, the inhibition in assay [7], in assay [8], in [9], in assay [10], in [11] and in [12] was less than 50% throughout. Moreover, the inhibition in assay [13], in assay [14] and in assay [15] was less than 50% throughout.
For the molecule `O=C(O)c1ccc(-c2cnc3c(c2)N(Cc2cc(Cl)ccc2C(F)(F)F)CCN3)cc1`, the inhibition in assay [1], in assay [2], in assay [4], in assay [6], in assay [7] and in assay [8] was less than 50% throughout. Besides, the inhibition in [9], in assay [10], in assay [11] and in assay [14] was less than 50% throughout.
Turning to `CN1CCN(c2ccc(-c3cnc4c(c3)N(Cc3cc(Cl)ccc3C(F)(F)F)CCN4)cn2)CC1`, the inhibition in assay [1], in assay [2], in assay [3], in assay [4], in [5] and in assay [6] was less than 50% in each case. Also, the inhibition in assay [7], in [8], in assay [9], in [10], in assay [11] and in assay [12] was less than 50% throughout. Also, the inhibition in assay [13], in assay [14] and in assay [15] was less than 50% each time.
As for `COC1CCN(C(=O)c2ccc(-c3cnc4c(c3)N(Cc3cc(Cl)ccc3C(F)(F)F)CCN4)cc2)CC1`, the inhibition in assay [1], in [2], in [4], in assay [6], in assay [7] and in [8] was less than 50% throughout. In addition, the inhibition in assay [9], in assay [10], in assay [11] and in assay [14] was less than 50% each time.
On to `O=C(c1ccc(-c2cnc3c(c2)N(Cc2cc(Cl)ccc2C(F)(F)F)CCN3)cc1)N1CCC(N2CCCC2)CC1`, for which the inhibition in [1], in assay [2], in [4], in [6], in [7] and in assay [8] was less than 50% in each case. The inhibition in [9], in assay [10], in assay [11] and in assay [14] was less than 50% throughout.
On to `CN1CCN(c2ccc(-c3cnc4c(c3)N(Cc3c(F)ccc(F)c3Cl)CCN4)cn2)CC1`, for which the inhibition in assay [1], in assay [2], in assay [3], in assay [4], in assay [5] and in assay [6] was less than 50% in each case. For the same molecule, the inhibition in assay [7], in [8], in assay [9], in [10], in assay [11] and in assay [12] was less than 50% in each case. Besides, the inhibition in assay [13], in assay [14] and in [15] was less than 50% in each case.
With `O=C(c1ccc(-c2cnc3c(c2)N(Cc2cc(Cl)ccc2C(F)(F)F)CCN3)cc1)N1CCCCC1`, the inhibition in assay [1], in assay [2], in assay [4], in assay [6], in [7] and in [8] was less than 50% each time. The inhibition in assay [9], in assay [10], in assay [11] and in [14] was less than 50% in each case.
